According to ChEMBL document CHEMBL1131230 (J Med Chem, 1998):

Columns and labels:
[1] = Partition coefficient (logP); type: physicochemical; conditions: octanol/water
[2] = target: GABA-A receptor; anion channel; test: Inhibition of [35S]TBPS binding to GABA-A receptor in rat cerebral cortex.; type: tissue-based
Outline: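 Unwashed cortical membranes from male Sprague-Dawley rats (180-200 g), homogenized in 50 mM Tris-citrate pH 7.4 with […], centrifuged at 20000g and resuspended in buffer. Final 1 nM [35S]TBPS with 0.20-0.25 mg protein and NaCl, 90 min at 25 °C, then GF/B filtration and scintillation counting. Nonspecific binding defined with 100 µM picrotoxin.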

[3] = target: T1, GABA A receptor alpha-1/beta-1/gamma-2 (Homo sapiens, UniProt P14867+P18505+P18507); test: Direct activation of chloride current in Xenopus laevis oocytes expressing human alpha-1-beta-1-gamma-2 GABA-A receptor subunits; type: functional, cell-based, Oocyte
T1 sequence (P14867 whole entry): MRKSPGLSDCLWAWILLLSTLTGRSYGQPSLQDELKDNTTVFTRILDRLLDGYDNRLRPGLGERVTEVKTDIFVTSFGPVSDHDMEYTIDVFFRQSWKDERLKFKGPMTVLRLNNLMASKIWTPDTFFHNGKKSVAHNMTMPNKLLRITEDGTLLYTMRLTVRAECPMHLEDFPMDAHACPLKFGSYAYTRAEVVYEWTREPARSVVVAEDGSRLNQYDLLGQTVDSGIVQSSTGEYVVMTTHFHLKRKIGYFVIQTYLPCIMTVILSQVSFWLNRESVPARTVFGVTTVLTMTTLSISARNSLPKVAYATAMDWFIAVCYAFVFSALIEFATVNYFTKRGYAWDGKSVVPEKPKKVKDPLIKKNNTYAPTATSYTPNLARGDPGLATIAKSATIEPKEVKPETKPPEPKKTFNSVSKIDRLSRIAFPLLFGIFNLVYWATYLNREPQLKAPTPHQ
T1 sequence (P18507 whole entry): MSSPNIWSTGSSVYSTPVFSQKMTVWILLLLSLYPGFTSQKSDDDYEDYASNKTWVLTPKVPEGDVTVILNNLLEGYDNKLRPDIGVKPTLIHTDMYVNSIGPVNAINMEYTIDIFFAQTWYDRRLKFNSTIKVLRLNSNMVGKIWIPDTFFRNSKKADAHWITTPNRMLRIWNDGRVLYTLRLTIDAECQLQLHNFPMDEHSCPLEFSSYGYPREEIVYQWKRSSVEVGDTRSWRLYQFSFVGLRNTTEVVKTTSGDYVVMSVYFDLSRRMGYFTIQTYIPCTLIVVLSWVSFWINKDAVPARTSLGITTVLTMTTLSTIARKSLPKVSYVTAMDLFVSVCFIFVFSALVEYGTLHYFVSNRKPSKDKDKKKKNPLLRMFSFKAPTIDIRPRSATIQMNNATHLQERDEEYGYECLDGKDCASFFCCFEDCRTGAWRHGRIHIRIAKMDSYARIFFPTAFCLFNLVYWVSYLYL
T1 sequence (P18505 whole entry): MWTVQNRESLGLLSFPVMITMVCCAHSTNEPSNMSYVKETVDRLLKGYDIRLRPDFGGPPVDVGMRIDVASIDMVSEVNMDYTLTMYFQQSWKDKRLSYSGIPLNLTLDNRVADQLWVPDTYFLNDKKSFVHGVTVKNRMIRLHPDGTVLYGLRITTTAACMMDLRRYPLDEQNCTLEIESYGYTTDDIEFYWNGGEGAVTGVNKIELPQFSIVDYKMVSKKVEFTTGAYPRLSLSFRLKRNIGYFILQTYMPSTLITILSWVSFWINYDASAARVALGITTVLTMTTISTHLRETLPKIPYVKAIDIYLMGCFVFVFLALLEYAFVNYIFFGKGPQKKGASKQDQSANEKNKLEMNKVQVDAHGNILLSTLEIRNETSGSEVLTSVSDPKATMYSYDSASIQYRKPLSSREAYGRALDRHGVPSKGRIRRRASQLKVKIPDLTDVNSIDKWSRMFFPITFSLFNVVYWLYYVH
Outline: (§1)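 Human α1, β1 and γ2 subunit cDNAs in pCDM8 (1.5 ng/30 nL) injected into nuclei of defolliculated stage V-VI Xenopus oocytes, which were cultured at 19 °C in supplemented MBS. Recording by two-electrode voltage clamp at -70 mV about 24 h after injection, with MBS perfusion at room temperature. Compounds came from 10 mM DMSO stocks diluted in MBS. Responses were normalized to a GABA control response, either EC20 or 10 mM GABA.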

[4] = target: T2, GABA A receptor alpha-1/beta-1/gamma-2 (Homo sapiens) (UniProt P14867+P18507+P18505); test: Modulation of GABA-induced chloride currents (percentage of GABA EC20 response) against human alpha-1-beta-1-gamma-2 GABA-A receptor subunits expressed in Xenopus laevis oocytes; type: functional, cell-based; conditions: Oocyte; outline: as §1
[5] = target: T1, GABA A receptor alpha-1/beta-1/gamma-2; test: Modulation of GABA-induced chloride currents in Xenopus laevis oocytes expressing human alpha-1-beta-1-gamma-2 GABA-A receptor subunits; type: functional, cell-based, Oocyte; outline: as §1
[6] = target: T2, GABA A receptor alpha-1/beta-1/gamma-2 (Homo sapiens); test: Direct activation of chloride currents (percentage of 10 mM GABA response) in Xenopus laevis oocytes expressing human alpha-1-beta-1-gamma-2 GABA-A receptor subunits; type: functional, cell-based; conditions: Oocyte; outline: as §1
[7] = test system: GABA-A receptor; anion channel; test: In vitro inhibition of [35S]TBPS binding to Gamma-aminobutyric acid A (GABA-A) receptor of rat cerebral cortex (No displacement); type: tissue-based

Compound | logP [1] | IC50 [2] [µM] | other results
CC(C)c1cc([N+](=O)[O-])cc(C(C)C)c1O | 4.71 | 1.95 | –
CC(C)c1cc(N)cc(C(C)C)c1O | 3.1 | 23.6 | –
CC(C)c1cc(Br)cc(C(C)C)c1O | 5.49 | 1.07 | EC50 [3]: 38 µM; Max potentiation [4]: 223%; EC50 [5]: 12 µM; Max activation [6]: 34%
CC(C)c1cc(C=O)cc(C(C)C)c1O | 4.3 | 5.8 | –
CC(C)c1cccc(C(=O)O)c1O | – | – | IC50 [7]: Not Active
COc1c(C(C)C)cccc1C(C)C | – | 37 | –
CC(C)c1cc(CN(C)C)cc(C(C)C)c1O | 2.5 | 739 | –
CC(C)c1cc(NS(C)(=O)=O)cc(C(C)C)c1O | 3.14 | 131 | –
COC(CNCC(=O)Oc1c(C(C)C)cccc1C(C)C)OC | – | 15.6 | –
CC(C)c1cc(Cl)cc(C(C)C)c1O | 5.34 | 1.44 | EC50 [3]: 38 µM; Max potentiation [4]: 205%; EC50 [5]: 10 µM; Max activation [6]: 37%
CC(C)c1cc(N(C)C)cc(C(C)C)c1O | 4.52 | 5.7 | –
CC(C)c1cc([N+](C)(C)C)cc(C(C)C)c1O.[I-] | – | – | IC50 [7]: Not Active
COC(=O)c1cccc(C(C)C)c1O | – | 39.5 | –
CC(C)c1cccc(C(C)C)c1OC(=O)CN1CCOCC1 | – | – | IC50 [7]: Not Active
CC(C)c1cc(NC(=O)C(F)(F)F)cc(C(C)C)c1O | 4.46 | 14 | –
CC(C)c1cc(C(=O)c2ccccc2)cc(C(C)C)c1O | 5.91 | 0.85 | EC50 [3]: 47 µM; Max potentiation [4]: 220%; EC50 [5]: 9 µM; Max activation [6]: 41%
CC(C)c1cccc(C(C)C)c1OC(=O)CN1CCCC1 | – | 6.52 | –
CC(C)c1cccc(C(C)C)c1OC(=O)c1ccccc1 | – | 15.2 | –
COS(=O)(=O)c1cc(C(C)C)c(O)c(C(C)C)c1 | 3.7 | 9.4 | –
CC(C)c1cccc(C(C)C)c1O [PROPOFOL] | 4.33 | – | EC50 [3]: 44 µM; Max potentiation [4]: 296%; EC50 [5]: 8 µM; Max activation [6]: 38%
CC(=O)Oc1c(C(C)C)cccc1C(C)C | – | 8.5 | –
CC(C)c1cc(I)cc(C(C)C)c1O | 5.75 | 1.2 | EC50 [3]: 51 µM; Max potentiation [4]: 311%; EC50 [5]: 12 µM; Max activation [6]: 36%
CC(=O)Nc1cc(C(C)C)c(O)c(C(C)C)c1 | – | – | IC50 [7]: Not Active
CCCN(CCC)CC(=O)Oc1c(C(C)C)cccc1C(C)C | – | – | IC50 [7]: Not Active
CCN(CC)CC(=O)Oc1c(C(C)C)cccc1C(C)C | – | 21.8 | –
